Results published in PMC7115683 (European Journal of Medicinal Chemistry, 2013).

What was measured:
[1] = test system: P. falciparum (CQ^R) Dd2 strain; assay: In vitro antimalarial activity, Dd2 strain; assay type: cell-based, Plasmodium falciparum
[2] = Monomeric heme binding, UV-visible titration and Job's plot; details: association constant, HypSpec
Procedure, shortened: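 UV–visible titration of test compound with monomeric heme at pH 7.4 (HEPES) and at food-vacuole pH 5.6 (MES), 1 cm cuvette at 25 °C. Association constants (log K) derived from the titration curves by non-linear least-squares fitting in HypSpec.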

[3] = μ-oxo heme binding, UV-visible titration and Job's plot; details: pH 5.8; association constant, HypSpec
Procedure, shortened: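 UV–visible titration of test compound with μ-oxo heme at pH 5.8, plus Job plot (absorbance ratio A/A0 against mole fraction of test compound). Binding constant (log K) computed with HypSpec.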

[4] = test system: P. falciparum (CQ^S) D10 strain; assay: In vitro antimalarial activity, parasite lactate dehydrogenase assay, D10 strain; assay type: cell-based; details: Plasmodium falciparum, D10, read-out: D10 IC50
Feline herpes virus = assay: Anti-Feline Herpes Virus activity in CRFK cell cultures; assay type: cell-based; details: for EC50: CRFK, read-out: EC50 Feline herpes virus
CT DNA [5] = assay: CT DNA binding, fluorescence titration; details: emission band at 380 nm upon addition of CT DNA
Procedure, shortened: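 Steady-state fluorescence at ambient temperature. Test compound (17.1 μM) in buffered methanol titrated with CT DNA (0.5–150 μM). Excitation 330 nm, emission monitored at 376 nm.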

CT DNA [6] = assay: CT DNA binding, UV spectrophotometry titration; details: both absorptions (255 and 330 nm), CT-DNA addition
Procedure, shortened: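 Test compound (30 μM) in buffered methanol titrated with CT-DNA (4–200 μM). UV–visible spectra recorded 200–1100 nm in a 1 cm quartz cuvette, cell holder at 25 °C. Changes followed at the 255 nm and 330 nm absorption bands.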

[7] = test system: Madin Darby canine kidney (MDCK) cells; details: 50% cytotoxic concentration, MTS assay
[8] = test system: Feline corona virus (FIPV); assay: Anti-Feline Corona Virus activity in CRFK cell cultures; assay type: cell-based; details: HHA, UDA
[9] = test system: Crandell-Rees Feline Kidney (CRFK) cell cultures; details: MTS assay, HHA, UDA

Molecule: CCN(CC)CCCC(C)Nc1ccnc2cc(Cl)ccc12 (stereo not drawn) [CQ, Chloroquine]
- IC50 ([1]; Plasmodium falciparum, DD2, read-out: Dd2 IC50): 0.222 µM
- Monomeric heme, log K ± σ ([2]; pH 5.6 (MES buffer)): 4.65 ± 0.052
- Monomeric heme, log K ± σ ([2]; pH 7.4 (HEPES buffer)): 5.15 ± 0.176
- μ-oxoheme, log K ± σ [3]: 5.58 ± 0.006
- IC50 [4]: 0.035 µM

Molecule: COC(=O)c1c(C)nc(NCCCNc2ccnc3cc(Cl)ccc23)nc1-c1ccccc1 [Compound 5a, Methyl 2-(3-((7-chloroquinolin-4-yl)amino)propylamino)-4-methyl-6-phenylpyrimidine-5-carboxylate]
- EC50 (Feline herpes virus): > 20 µM

Molecule: Cc1nc(NCCCCNc2ccnc3cc(Cl)ccc23)nc(-c2ccccc2)c1C(=O)OC(C)C [Compound 5b, i-Propyl 2-(4-((7-chloroquinolin-4-yl)amino)butylamino)-4-methyl-6-phenylpyrimidine-5-carboxylate]
- fold increase in antimalarial activity than the standard CQ ([1]; CQ^R strain of P. falciparum): 2 fold
- shift in emission band (CT DNA [5]): 80 nm
- EC50 (Feline herpes virus): > 20 µM
- bathochromic shift (CT DNA [6]): ~3 nm

Molecule: CCOC(=O)c1c(C)nc(NCCCCNc2ccnc3cc(Cl)ccc23)nc1-c1ccccc1[N+](=O)[O-] [Compound 5c, Ethyl 2-(4-((7-chloroquinolin-4-yl)amino)butylamino)-4-methyl-6-(2-nitrophenyl)pyrimidine-5-carboxylate]
- EC50 (Feline herpes virus): > 100 µM

Molecule: CCOC(=O)c1c(C)nc(OCCCNc2ccnc3cc(Cl)ccc23)nc1-c1ccccc1 [Compound 5d, Ethyl 2-(3-((7-chloroquinolin-4-yl)amino)propoxy)-4-methyl-6-phenylpyrimidine-5-carboxylate]
- EC50 (Feline herpes virus): > 100 µM

Molecule: CCOC(=O)c1c(C)nc(NCCCCNc2ccnc3cc(Cl)ccc23)nc1-c1ccc(Cl)cc1 [Compound 5e, Ethyl 4-(4-chlorophenyl)-2-(4-((7-chloroquinolin-4-yl)amino)butylamino)-6-methylpyrimidine-5-carboxylate]
- EC50 (Feline herpes virus): > 100 µM

Molecule: CCOC(=O)c1c(C)nc(NCCCCNc2ccnc3cc(Cl)ccc23)nc1-c1ccc(F)cc1 [Compound 5f, Ethyl 4-(4-fluorophenyl)-2-(4-((7-chloroquinolin-4-yl)amino)butylamino)-6-methylpyrimidine-5-carboxylate]
- EC50 (Feline herpes virus): > 100 µM

Molecule: Ethyl 2-(3-((7-chloroquinolin-4-yl)amino)propylamino)-4-methylpyrimidine-5-carboxylate [Compound 5g]
- CC50 [7]: 10.3 µM

B1: UDA: reference agent in the CRFK antiviral assay, values in μg/ml; not explained in the paper (protein, UniProt P11218 24-372, looked up)
Lectin/endochitinase 1: QRCGSQGGGGTCPALWCCSIWGWCGDSEPYCGRTCENKCWSGERSDHRCGAAVGNPPCGQDRCCSVHGWCGGGNDYCSGSKCQYRCSSSVRGPRVALSGNSTANSIGNVVVTEPLFDQMFSHRKDCPSQGFYSYHSFLVAAESFPAFGTIGDVATRKREVAAFLAHISQATSGERSDVENPHAWGLCHINTTTVTENDFCTSSDWPCAAGKKYSPRGPIQLTHNFNYGLAGQAIGEDLIQNPDLVEKDPIISFKTALWFWMSQHDNKPSCHDIVLNANSAANRIPNKGVIGNIISRAFGHDDFAVRSSSIGFYKRYCDMLGVSYGHDLKYWFDNTPSSEFQRIQMRVAA
- EC50 Feline corona virus (FIPV) [8]: 1.6 µg/mL
- CC50 [9]: 63.2 µg/mL
- EC50 Feline herpes virus (Feline herpes virus; CRFK cell cultures, HHA, UDA): 1.0 µg/mL
